How the values were obtained:
Src^3D WT = Src^3D WT (Homo sapiens, UniProt P12931); test: Inhibitor IC50 determination, fluorescent SFK peptide kinase assay; format: biochemical; conditions: 1 mM ATP
Outline: (§1)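 Kinase concentrations were set in the linear range by prior titration: Src3D WT or V284C at 7.5 nM, Hck3D WT or V284C at 5 nM. Kinase was incubated 30 min with test compound (30 μM top, 3-fold serial dilutions, 10 points) and 1 mM ATP in HEPES pH 7.5 buffer with MgCl2, EGTA, BSA, vanadate and BME. Then 20 μM pyrene-labelled SFK peptide was added for 2 h. Fluorescence was read at ex 344/em 405 nm, in triplicate.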

[1] = system: kinases in lysates of HEK293T cells expressing Hck^FLAG V284C; test: Kinobead kinome profiling of CystIMATIK probes; format: binding, human; conditions: 10 μM probe vs DMSO, ~220 kinases enriched
Hck^3D WT = Hck^3D WT (Homo sapiens, UniProt P08631); test: Inhibitor IC50 determination, fluorescent SFK peptide kinase assay; format: biochemical; conditions: 1 mM ATP
Chain of Hck^3D WT (P08631 81-526): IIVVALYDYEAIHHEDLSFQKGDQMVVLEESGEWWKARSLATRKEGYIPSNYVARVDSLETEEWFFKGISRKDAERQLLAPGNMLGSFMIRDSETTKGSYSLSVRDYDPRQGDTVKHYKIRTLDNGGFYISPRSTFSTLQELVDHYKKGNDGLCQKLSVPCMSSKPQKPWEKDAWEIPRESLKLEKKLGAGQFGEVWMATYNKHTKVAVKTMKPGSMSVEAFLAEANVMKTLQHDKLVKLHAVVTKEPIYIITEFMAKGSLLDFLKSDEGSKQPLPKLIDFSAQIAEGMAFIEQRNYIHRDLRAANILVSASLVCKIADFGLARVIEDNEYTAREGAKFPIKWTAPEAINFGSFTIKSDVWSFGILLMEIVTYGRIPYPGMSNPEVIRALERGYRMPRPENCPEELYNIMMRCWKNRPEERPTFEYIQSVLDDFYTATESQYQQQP
Outline: as §1

Src^3D V284C = Src^3D V284C (Homo sapiens, UniProt P12931, V284C); test: as above; format: biochemical; conditions: 1 mM ATP
Outline: as §1

Src^FLAG V284C = Src^FLAG V284C (Homo sapiens, UniProt P12931, V284C); test: SH3 domain pulldown assay with inhibitor-treated cells; format: cell-based; conditions: HEK293 cells treated with 10 μM probe for 2 h; immobilized SH3 domain ligand
Outline: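 HEK293T cells expressing SrcFLAG V284C were treated with 10 μM test compound for 2 h. They were then PBS-washed and lysed for 20 min on ice in modified RIPA (pH 7.8, 1% IGEPAL, protease/phosphatase inhibitors, 10 μM compound). Lysates were cleared at 17,000x g, 4 °C, then incubated with SNAP-immobilized SH3 ligand resin, rotating at room temperature for 1 h. Retained Src was quantified by anti-FLAG blotting, n=3.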

[2] = system: Src^GFP V284C-expressing SYFs; test: Membrane blebbing microscopy; format: cell-based, murine; conditions: for membrane blebbing: 15 min treatment, 3 μM 2 or 10 μM 3 (1, 3 or 10 μM 3 for dose dependence)
Outline: (§2)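 SYF cells were seeded on glass slides at 2×10^4 and transfected 24 h later with turbofectin (3:1 μL:μg DNA). At 24 h post-transfection, cells were exposed to test compound for 15 min; where indicated, 10 μM ROCK inhibitor was given for 2 h beforehand. Cells were PBS-washed, fixed in 4% paraformaldehyde for 15 min, and stained with NucBlue and Alexa647-wheat-germ agglutinin for 15 min. The fraction of cells showing blebs was scored.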

[3] = system: SYFs expressing Src^GFP WT; test: Membrane blebbing microscopy; format: cell-based, murine; conditions: 10 μM 3, 15 min; Src^GFP WT resistant to probes
[4] = system: Fyn^myr V284C-expressing SYFs; test: Membrane blebbing microscopy; format: cell-based, murine; conditions: 10 μM 3, 15 min
Outline: as §2

[5] = system: Src^GFP G2A/V284C-expressing SYFs; test: Membrane blebbing microscopy; format: cell-based, murine; conditions: 10 μM 3, 15 min; non-myristoylatable Src
Outline: as §2

Src^FL K445C = Src^FL K445C (Homo sapiens, UniProt P12931, K445C); test: Isotope-coded maleimide labeling and mass spectrometry; conditions: 5 μM inhibitor
Outline: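 Purified SrcFL K445C was diluted to 800 nM in HEPES pH 7.6 buffer with 5% glycerol and 0.02% DDM. It was incubated with 5 μM test compound at 25 °C for 30 min, then labelled with 1 mM heavy or light N-ethyl maleimide at 25 °C for 30 min. The reaction was quenched with 10 mM DTT. Heavy and light reactions were mixed, and protein was precipitated with deoxycholate/TCA on ice before mass spectrometry.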

Row | Structure (SMILES) | inhibition of WT Src (IC50, Figure 4C) (Src^3D WT) | kinases depleted from Kinobead matrix (selectivity) [1] | inhibition of WT Hck (IC50, Figure 4C) (Hck^3D WT) | inhibition of Src V284C (IC50, Figure 4C) (Src^3D V284C) | SH3 domain accessibility (retained Src in SH3 pulldown) (Src^FLAG V284C) | membrane blebbing after pre-treatment with 2 prior to addition of 3 ([2]; 3 μM 2 for 15 min, then 10 μM 3 for 15 min) | membrane blebbing [2] | membrane blebbing [3] | membrane blebbing [4] | membrane blebbing [5] | maleimide labeling of control cysteine residue, 6 complex vs 5 complex (Src^FL K445C; control peptide) | K445C maleimide labeling, open (6) compared to closed (5) conformation (Src^FL K445C; αF peptide, ratio 6 complex vs 5 complex)
1 | COCCn1c(/C=C(/C#N)C(=O)NC(C)C)c(-c2ccc(Cl)cc2)c2c(N)ncnc21 [compound 1, (E)- & (Z)-3-(4-Amino-5-(4-chlorophenyl)-7-(2-methoxyethyl)-7H-pyrrolo[2,3-d]pyrimidin-6-yl)-2-cyano-N-isopropylacrylamide] | insensitive | Hck^FLAG V284C was the only kinase among the ~220 enriched that was depleted | insensitive | potently inhibited |  |  |  |  |  |  |  | 
2 | COCCn1c(/C=C(/C#N)C(=O)NC(C)C)c(-c2ccc(Oc3ccccc3)cc2)c2c(N)ncnc21 [compound 2, (E)- & (Z)-3-(4-Amino-7-(2-methoxyethyl)-5-(4-phenoxyphenyl)-7H-pyrrolo[2,3-d]pyrimidin-6-yl)-2-cyano-N-isopropylacrylamide] | minimal inhibition | Hck^FLAG V284C was the only kinase among the ~220 enriched that was depleted | minimal inhibition | potently inhibited | minimal pulldown | levels of blebbing comparable to cells treated with DMSO or 2 alone | minimally affected |  |  |  |  | 
3 | CNC(=O)C(C#N)=Cc1c(C#Cc2cc(NC(=O)c3cccc(C(F)(F)F)c3)ccc2C)c2cncnc2n1CCOC [compound 3, (E)- and (Z)-N-(3-((6-(2-cyano-3-(methylamino)-3-oxoprop-1-en-1-yl)-7-(2-methoxyethyl)-7H-pyrrolo[2,3-d]pyrimidin-5-yl)ethynyl)-4-methylphenyl)-3-(trifluoromethyl)benzamide] | minimal inhibition |  | minimal inhibition | potently inhibited | greatly increased |  | induction of blebbing | did not significantly increase membrane blebs | marked increase in blebbing | did not produce blebbing |  | 
4 | Cc1ccc(NC(=O)c2cccc(C(F)(F)F)c2)cc1C#Cc1nn(C2CCCC2)c2ncnc(N)c12 [compound 6, N-(3-((4-amino-1-cyclopentyl-1H-pyrazolo[3,4-d]pyrimidin-3-yl)ethynyl)-4-methylphenyl)-3-(trifluoromethyl)benzamide] |  |  |  |  |  |  |  |  |  |  | no change in labeling | ~ 5 fold

Source: article PMC6474823 (Molecular cell, 2019)
